Assay results published in publication PMC3828798 (Journal of the American Heart Association: Cardiovascular …, 2013).

Target: Recombinant angiotensin converting enzyme 2 (rACE2) (Homo sapiens, UniProt Q9BYF1)
Test: ACE2 proteolysis assay of pyr‐1‐apelin‐13 and APLN analogues
Assay type: in vitro ADME
Conditions: rACE2 in Tris buffer pH 8.0; HPLC coupled with MALDI‐TOF; Figures S8 and S9
How it was run: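 Quenched with 100 mmol/L EDTA pH 7.0. C18 reverse-phase HPLC, 10–45% acetonitrile/0.1% TFA, detection at 220 nm. Hydrolysis taken from substrate and product peak areas; masses confirmed by MALDI-TOF.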

Chain of Recombinant angiotensin converting enzyme 2 (rACE2) (Q9BYF1 18-805): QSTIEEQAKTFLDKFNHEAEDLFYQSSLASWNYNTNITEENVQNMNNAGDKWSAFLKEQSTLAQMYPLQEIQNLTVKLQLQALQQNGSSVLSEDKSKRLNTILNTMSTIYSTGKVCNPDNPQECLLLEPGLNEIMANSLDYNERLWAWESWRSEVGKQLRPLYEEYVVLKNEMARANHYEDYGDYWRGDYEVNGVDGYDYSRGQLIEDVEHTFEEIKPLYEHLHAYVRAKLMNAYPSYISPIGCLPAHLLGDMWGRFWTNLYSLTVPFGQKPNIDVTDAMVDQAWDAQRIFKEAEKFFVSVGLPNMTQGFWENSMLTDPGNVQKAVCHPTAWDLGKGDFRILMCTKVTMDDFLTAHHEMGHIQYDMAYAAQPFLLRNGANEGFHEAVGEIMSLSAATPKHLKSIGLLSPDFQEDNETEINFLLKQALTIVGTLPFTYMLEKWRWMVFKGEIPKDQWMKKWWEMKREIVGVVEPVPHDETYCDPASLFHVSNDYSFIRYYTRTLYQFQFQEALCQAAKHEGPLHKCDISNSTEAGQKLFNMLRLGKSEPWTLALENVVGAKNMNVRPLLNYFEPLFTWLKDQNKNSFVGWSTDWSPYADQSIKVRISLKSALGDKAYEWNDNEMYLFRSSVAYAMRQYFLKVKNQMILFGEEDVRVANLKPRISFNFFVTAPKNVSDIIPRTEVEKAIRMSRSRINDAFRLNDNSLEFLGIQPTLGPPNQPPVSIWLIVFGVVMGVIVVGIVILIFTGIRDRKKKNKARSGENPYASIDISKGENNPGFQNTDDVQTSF

pyr‐1‐apelin‐13 (QRPRLSHKGPMPF; Apelin-13 N-terminal pyroglutamate; UniProt Q9ULZ1 65-77, looked up, fragment)
susceptibility to ACE2‐mediated proteolysis (result in words): efficient ACE2‐mediated cleavage
